# ChEMBL document CHEMBL1773052, “3-Trifluoromethylquinoxaline N,N'-dioxides as anti-trypanosomatid agents. Identification of optimal anti-T. cruzi agents and mechanism of action studies” (J Med Chem, 2011)
# Active and inactive are the calls of the source. The rule behind the calls is not given here.
# Legend:
# [1] = test system: Trypanosoma cruzi; experiment: Antitrypanosomal activity against Trypanosoma cruzi CL Brener clone epimastigotes assessed as cell death at 25 uM after 2 days by MTT assay relative to control; type: functional
# Outline: (§1)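 Epimastigotes of each strain taken in exponential growth in BHI-tryptose with 5% FBS, 1 mL per well. Compounds added from DMSO and kept 2 days at 28 °C. Cells washed twice and resuspended in PBS-glucose (5.5 mM), then given 0.4 mg/mL MTT for 4 h at 28 °C. Lysis in SDS-isopropanol, OD read. Triplicate wells, six growth controls. PCyt taken against control, corrected for medium-only wells.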
# [2] = test system: Trypanosoma cruzi; experiment: Antitrypanosomal activity against Trypanosoma cruzi Y epimastigotes assessed as cell death at 25 uM after 2 days by MTT assay relative to control; type: functional; outline: as §1
# [3] = test system: Leishmania braziliensis; experiment: Antileishmanial activity against Leishmania braziliensis MHOM/BR/00/LTB300 promastigotes assessed as cell death after 2 days by MTT assay; type: functional; conditions: MHOM/BR/00/LTB300, 48 h, read-out: ID50 (the source's name)
# Outline: (§2)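 Parasites in exponential growth, in BHI-tryptose + 5% FBS for T. cruzi or RPMI + 5% FBS for L. braziliensis, 28 °C, 24-well plates. Compounds in DMSO; miltefosine in ethanol. 2-day exposure, two PBS-glucose (5.5 mM) washes, then MTT 0.4 mg/mL for 4 h at 28 °C. SDS-isopropanol lysis, OD read. Triplicates, six growth controls.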
# [4] = test system: Trypanosoma cruzi; experiment: Antitrypanosomal activity against Trypanosoma cruzi Colombiana epimastigotes assessed as cell death at 25 uM after 2 days by MTT assay relative to control; type: functional; outline: as §1
# [5] = test system: Trypanosoma cruzi; experiment: Antitrypanosomal activity against Trypanosoma cruzi Tulahuen 2 epimastigotes assessed as growth inhibition at 25 uM after 5 days relative to control; type: functional; conditions: Tulahuen 2, 120 h, read-out: GI
# Outline: (§3)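 Epimastigotes grown axenically at 28 °C in BHI-tryptose + 5% FBS; a 10-day stationary culture was inoculated to 1 × 10⁶ cells/mL. Drug added from DMSO stock, final DMSO ≤0.4%, vehicle control. A600 read daily. PGI on day 5 corrects for day-0 absorbance, relative to control. […] Three independent experiments.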
# [6] = test system: Trypanosoma cruzi; experiment: Antitrypanosomal activity against Trypanosoma cruzi CL Brener clone epimastigotes assessed as cell death after 2 days by MTT assay; type: functional; conditions: 48 h, read-out: ID50 (the source's name); outline: as §2
# [7] = test system: Trypanosoma cruzi; experiment: Antitrypanosomal activity against Trypanosoma cruzi Y epimastigotes assessed as cell death after 2 days by MTT assay; type: functional; conditions: 48 h, read-out: ID50 (the source's name); outline: as §2
# [8] = test system: Trypanosoma cruzi; experiment: Antitrypanosomal activity against Trypanosoma cruzi Tulahuen 2 epimastigotes assessed as growth inhibition after 5 days; type: functional; conditions: Tulahuen 2, 120 h, read-out: ID50; outline: as §3
# [9] = test system: Trypanosoma cruzi; experiment: Antitrypanosomal activity against Trypanosoma cruzi CL Brener clone trypomastigotes in parasite infected BALB/c mouse blood assessed as parasite lysis at 250 ug/ml after 24 hrs relative to control; type: functional
# Outline: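 Blood from BALB/c mice 7 days post-infection, taken by cardiac puncture into 3.8% sodium citrate (7:3). Compounds dissolved in DMSO, diluted in PBS to 100 or 250 μg/mL. 10 μL mixed with 100 μL infected blood (~10⁶ parasites/mL), in triplicate. Shaken 10 min at RT, held 4 °C for 24 h. Parasites counted by microscopy; gentian violet 250 μg/mL as standard.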
# [10] = Selectivity index, ratio of ID50 for mouse J774 cells to ID50 for Trypanosoma cruzi Tulahuen 2 epimastigotes; type: toxicity, cell-based; conditions: J774 cells versus Trypanosoma cruzi Tulahuen 2 epimastigotes, read-out: Selectivity Index
# [11] = Cytotoxicity against mouse J774 cells; type: cell-based; conditions: read-out: ID50 (the source's name)
# [12] = test system: Trypanosoma cruzi; experiment: Inhibition of mitochondrial dehydrogenase activity in Trypanosoma cruzi Y epimastigotes at 20 uM up to 120 mins by MTT assay
# Outline: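 Y-strain epimastigotes, 10⁶ per well in 500 μL medium, treated with 20 μM compound at 28 °C, untreated wells as time-matched controls. At each time point cells counted, then MTT (50 μL of 5 mg/mL in PBS) added for 4 h. Stopped with acidic isopropanol, A570 read. Activity given as percent of untreated control.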
# [13] = test system: Trypanosoma cruzi; experiment: Inhibition of mitochondrial dehydrogenase activity in Trypanosoma cruzi Y epimastigotes assessed as reduction of acetate excretion at 5 uM […] by NMR analysis
# Outline: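 Y-strain epimastigotes treated 2 days with 5 μM compound, 5 mL then centrifuged at 1500g for 10 min at 4 °C. Parasite-free supernatant stored at −20 °C. Before NMR, 0.3 mL supernatant mixed with 0.1 mL DMF (10 mM, internal standard) and 0.1 mL D₂O. Excreted metabolites compared with parasite-free medium control, expressed relative to DMF. Three experiments.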
# [14] = test system: Trypanosoma cruzi; experiment: Inhibition of mitochondrial dehydrogenase activity in Trypanosoma cruzi Y epimastigotes assessed as reduction of succinate excretion […] by NMR analysis
# [15] = test system: Trypanosoma cruzi; experiment: Antitrypanosomal activity against Trypanosoma cruzi Colombiana epimastigotes assessed as cell death after 2 days by MTT assay; type: functional; conditions: 48 h, read-out: ID50 (the source's name); outline: as §2
# [16] = test system: Salmonella typhimurium; experiment: Mutagenic activity in Salmonella Typhimurium TA98 assessed as number of revertants at 0.2 to 15 ug/plate by Ames test in presence of S9 fraction; type: toxicity, organism-based; conditions: salmonella enterica subsp. enterica serovar typhimurium
# Outline: (§4)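 Direct plate incubation with S. typhimurium TA98 on minimal glucose agar. Toxicity to the strain tested first; doses run in triplicate from DMSO solutions, DMSO as negative control. Metabolic activation with 500 μL Aroclor-treated mouse liver S9. Positive controls: 4-nitro-o-phenylenediamine 20.0 μg/plate without S9; 2-aminofluorene 10.0 μg/plate with S9. Revertants counted manually; mutagenic if ≥2-fold the negative control at two consecutive doses.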
# [17] = test system: Salmonella typhimurium; experiment: Mutagenic activity in Salmonella Typhimurium TA98 assessed as number of revertants at 0.2 to 15 ug/plate by Ames test in absence of S9 fraction; type: toxicity, organism-based; conditions: salmonella enterica subsp. enterica serovar typhimurium; outline: as §4
# [18] = test system: Trypanosoma cruzi; experiment: Antitrypanosomal activity against Trypanosoma cruzi CL Brener clone infected in BALB/c mouse assessed as reduction of parasitemia level at 10 mg/kg/day, po by ELISA; type: functional, organism-based
# Outline: (§5)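 Male BALB/c or Swiss albino mice, 30 days old, SPF, infected ip with 10³ blood trypomastigotes (CL Brener or Y). Oral dosing in PBS for 10 days. Controls: 10 mice on PBS; treated groups of 8. Tail-vein parasitemia weekly for 60 days, mortality recorded. Anti-T. cruzi antibodies measured by ELISA, run twice, at 30 and 60 or 90 days post-infection.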
# [19] = test system: Trypanosoma cruzi; experiment: Antitrypanosomal activity against Trypanosoma cruzi Y infected in Swiss albino mouse assessed as reduction of parasitemia level at 10 mg/kg/day, po by ELISA; type: functional, organism-based; outline: as §5
# [20] = test system: Salmonella typhimurium; experiment: Mutagenic activity in Salmonella Typhimurium TA98 assessed as number of revertants at 0.05 to 4 ug/plate by Ames test in presence of S9 fraction; type: toxicity, organism-based; conditions: salmonella enterica subsp. enterica serovar typhimurium; outline: as §4
# [21] = test system: Trypanosoma cruzi; experiment: Antitrypanosomal activity against Trypanosoma cruzi CL Brener clone infected in BALB/c mouse assessed as reduction of microbial antibody level at 10 mg/kg/day, po after 30 days by Wilconxon test; type: functional, organism-based; outline: as §5
# [22] = test system: Trypanosoma cruzi; experiment: Antitrypanosomal activity against Trypanosoma cruzi CL Brener clone infected in BALB/c mouse assessed as increase of mouse survival days at 10 mg/kg/day, po relative to control; type: functional
# [23] = test system: Trypanosoma cruzi; experiment: Antitrypanosomal activity against Trypanosoma cruzi Y infected in Swiss albino mouse assessed as increase of mouse survival days at 10 mg/kg/day, po relative to control; type: functional
# [24] = test system: Trypanosoma cruzi; experiment: Antitrypanosomal activity against Trypanosoma cruzi CL Brener clone infected in BALB/c mouse assessed as reduction of microbial antibody level at 10 mg/kg/day, po after 90 days by Wilconxon test; type: functional, organism-based; outline: as §5
# [25] = test system: Salmonella typhimurium; experiment: Mutagenic activity in Salmonella Typhimurium TA98 assessed as number of revertants at 0.05 to 4 ug/plate by Ames test in absence of S9 fraction; type: toxicity, organism-based; conditions: salmonella enterica subsp. enterica serovar typhimurium; outline: as §4
IC50 [8],Compound,Activity [1],Activity [2],IC50 [3],Activity [4],inhibition of growth at 25 µM [5],selectivity ratio [10],CC50 [11],other results
–,Cc1c(C(=O)Nc2ccccc2)[n+]([O-])c2ccccc2[n+]1[O-],32%,0%,> 50 µM,24%,10%,–,–,–
–,CCCCCCCCCCCCCCCCOP(=O)([O-])OCC[N+](C)(C)C [MILTEFOSINE],–,–,9 µM,–,–,–,–,–
–,CN(C)c1ccc(C(=C2C=CC(=[N+](C)C)C=C2)c2ccc(N(C)C)cc2)cc1.[Cl-] [GENTIAN VIOLET],–,–,–,–,–,–,–,Activity [9]: 100%
–,COC(=O)c1c(C)[n+]([O-])c2ccccc2[n+]1[O-],59%,0%,> 50 µM,60%,24%,–,–,–
1100 nM,O=C(c1cccs1)c1c(C(F)(F)F)[n+]([O-])c2ccccc2[n+]1[O-],–,–,–,–,100%,4.3,4.69 µM,–
1400 nM,O=C(c1cccc2ccccc12)c1c(C(F)(F)F)[n+]([O-])c2ccccc2[n+]1[O-],–,–,–,–,100%,5.5,7.92 µM,–
1600 nM,O=C(c1ccc(Cl)cc1)c1c(C(F)(F)F)[n+]([O-])c2ccccc2[n+]1[O-],–,–,–,–,100%,5.3,8.5 µM,–
400 nM,CC(=O)c1c(C)[n+]([O-])c2cc(F)c(F)cc2[n+]1[O-],–,–,–,–,100%,–,–,Activity [16]: Toxic; Activity [17]: Toxic
760 nM,O=C(c1c(C(F)(F)F)[n+]([O-])c2ccccc2[n+]1[O-])N1CCN(c2ccccc2)CC1,–,–,–,–,100%,12.5,9.51 µM,–
790 nM,O=C(c1c(C(F)(F)F)[n+]([O-])c2ccccc2[n+]1[O-])N1CCN(c2ccc(Cl)cc2)CC1,–,–,–,–,100%,10.4,8.25 µM,–
2400 nM,O=C(c1ccco1)c1c(C(F)(F)F)[n+]([O-])c2ccccc2[n+]1[O-],–,–,–,–,100%,3,7.13 µM,–

Compound,IC50 [8],Activity [1],Activity [2],IC50 [3],Activity [4],inhibition of growth at 25 µM [5],selectivity ratio [10],CC50 [11],other results
CCOC(=O)c1c(-c2ccccc2)[n+]([O-])c2cc(Cl)c(Cl)cc2[n+]1[O-],11300 nM,94%,100%,3 µM,100%,99%,–,–,IC50 [6]: 16.4 µM; IC50 [7]: 7.1 µM
O=C(c1ccccc1)c1c(C(F)(F)F)[n+]([O-])c2ccccc2[n+]1[O-],900 nM,97%,100%,1 µM,100%,100%,–,–,IC50 [6]: 3.1 µM; IC50 [7]: 4 µM; inhibition [12]: Active
Cc1c(Sc2ccccc2)[n+]([O-])c2cc(Cl)c(Cl)cc2[n+]1[O-],6500 nM,98%,100%,1.4 µM,100%,93%,–,–,inhibition [13]: Active; IC50 [6]: < 1 µM; inhibition [14]: Active; IC50 [7]: 2.9 µM; IC50 [15]: 1.7 µM; inhibition [12]: Active
Cc1c(C(=O)c2ccccc2)[n+]([O-])c2cc(F)c(F)cc2[n+]1[O-],4200 nM,92%,89%,20.4 µM,98%,92%,–,–,IC50 [6]: 16.2 µM; IC50 [7]: 18.3 µM; IC50 [15]: 4.5 µM
CC1CS(=O)(=O)CCN1/N=C/c1ccc([N+](=O)[O-])o1 (centres undefined) [NIFURTIMOX],7700 nM,–,–,–,–,100%,41,–,IC50 [6]: 4.9 µM; IC50 [7]: 9.7 µM; IC50 [15]: 3.4 µM; inhibition [12]: inactive
CC(=O)c1c(C(F)(F)F)[n+]([O-])c2cc(F)c(F)cc2[n+]1[O-],390 nM,–,–,–,–,100%,27.2,10.6 µM,Activity [9]: 80%; Activity [18]: Active; Activity [19]: inactive; Activity [20]: Toxic; Activity [21]: Active; survival at 10 mg/kg/day [22]: 100%; survival at 10 mg/kg/day [23]: 62.5%; Activity [24]: Active; Activity [25]: Toxic; inhibition [12]: Active
